An excerpt weighted towards active compounds, which were near 2.8% of everything screened.
NPY-Y2 antag: NPY-Y2 (human) receptor antagonism | NPY-Y2 expressing cells, antagonist mode | inhibition, % at 2.7 µM | 140,000 compounds, 0.99% hits; in the data active = inhibition above about 17%;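 also: 0% = vehicle with agonist challenge and 100% = reference antagonist with challenge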
Target sequence (P49146 whole entry, looked up): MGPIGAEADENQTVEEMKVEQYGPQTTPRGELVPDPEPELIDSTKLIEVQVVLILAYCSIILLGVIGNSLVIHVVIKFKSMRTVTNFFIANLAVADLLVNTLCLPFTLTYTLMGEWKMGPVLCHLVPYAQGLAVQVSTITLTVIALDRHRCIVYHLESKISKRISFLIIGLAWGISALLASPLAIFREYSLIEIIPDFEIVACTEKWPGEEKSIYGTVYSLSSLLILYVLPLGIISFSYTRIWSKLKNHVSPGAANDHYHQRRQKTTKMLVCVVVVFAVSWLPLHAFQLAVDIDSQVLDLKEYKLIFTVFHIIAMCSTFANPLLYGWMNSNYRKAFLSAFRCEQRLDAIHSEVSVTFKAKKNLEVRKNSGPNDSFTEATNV
NPY2 pot ag: human NPY-Y2 potentiation or agonism, primary screen | P49146 | cells expressing NPY-Y2, potentiator/agonist read-out | activation, % at 3.6 µM | 220,000 compounds, 0.45% hits | AID 1359; in the data active = activation above about 27%;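 also: cells stimulated with NPY near EC25 plus isoproterenol at EC100; 0% = vehicle plus submaximal agonist and 100% = vehicle plus saturating agonist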
PGE2 EP2 inh: inhibitors of human EP2 prostaglandin E2 receptor; P43116; C6 glioma cells expressing human EP2, cAMP TR-FRET; cells stimulated with saturating PGE2; inhibition, % at 25 µM; 260,000 compounds, 0.52% hits;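 active = percent inhibition above 40 after rounding to a whole number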;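 also: rat C6 glioma host cells with rolipram phosphodiesterase inhibitor present; the protocol text gives 20 µM as final concentration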
NPY Y1 blocker: NPY-Y1 (human) receptor antagonism; inhibition, % at 3.6 µM; P25929; AID 1040; 200,000 compounds, 1% hits; HEK293-CNG Y1 cells, membrane potential fluorescence; NPY at EC95, then isoproterenol;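 active = inhibition above the campaign mean inhibition of all tested compounds plus 3 SD, cut at about 20% in these data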;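 also: 0% = DMSO wells given NPY plus isoproterenol and 100% = isoproterenol alone without NPY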
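Material: HEK293 cells co-expressing NPY Y1 receptor and cyclic-nucleotide gated channel. Timing: compound incubation 1 h at room temperature, readout 45 min post-stimulation. Signal: fluorescence, membrane potential probe.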
NPY1 pot ag: potentiators or agonists of human neuropeptide Y receptor Y1; activation, % at 3.6 µM; AID 1304; NPY-Y1 expressing cells, potentiator/agonist activation; 220,000 compounds, 0.37% hits; in the data active = activation above about 33%, passing the limit was not always enough;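 also: cells stimulated with NPY at EC10 then isoproterenol at EC100; 0% = low agonist plus stimulus and 100% = saturating agonist plus stimulus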
EP2 mod: EP2 receptor (human) modulation; EP2-expressing cells, cAMP HTRF FRET, PGE2 co-stimulation; induction, % at 25 µM; P43116; AID 940; 260,000 compounds, 0.83% hits;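 active = compounds whose cAMP rise, as percent of the full-agonist control response, exceeds 60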;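 also: rat C6 glioma line stably carrying human EP2 under a CMV promoter; the protocol text gives 20 µM as final concentration; 100% = response of wells given 1 µM PGE2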
NPY-Y1 pot conf: human NPY-Y1 potentiation or agonism, confirmation; shares compounds with NPY1 pot ag; cell-based NPY-Y1 potentiator/agonist assay; activation, % at 3.6 µM; 280 compounds, 20% hits; AID 1546; in the data active = activation above about 45%;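 also: cells challenged with NPY at its EC10 plus isoproterenol stimulus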
NPY-Y2 counter: NPY-Y2 potentiation or agonism as NPY-Y1 counter-screen | shares compounds with NPY1 pot ag | HEK293-CNG cells, membrane-potential fluorescence (FLIPR), 1536-well | activation, % at 3.6 µM | 280 compounds, 20% hits | AID 1649; in the data active = activation above about 33%
NPY-Y1 agonist: counter-screen for NPY-Y1 potentiators: agonists of human NPY-Y1. shares compounds with NPY1 pot ag. HEK293 Y1-CNGC, membrane potential fluorescence, agonist mode. activation, % at 3.6 µM. 280 compounds, 50% hits;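 active = percent activation above the mean of DMSO-only control wells plus 3 SD of those wells, cut at about 18% in these data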;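 also: cells challenged with isoproterenol plus Ro 20-1724 with no NPY in test wells; Y1 agonism lowers isoproterenol-driven cAMP and reduces probe fluorescence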
NPY-Y2 agonist: activates human NPY-Y2, counter-screen for NPY-Y1 hits | shares compounds with NPY1 pot ag | HEK293 Y2-CNGC, membrane potential fluorescence, agonist mode | activation, % at 3.6 µM | 280 compounds, 67% hits | AID 1698;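 active = activation above the solvent-only control wells' mean plus 3 SD, cut at about 11% in these data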;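 also: 0% = DMSO with isoproterenol and 100% = 40 nM NPY maximal response; agonism lowers cAMP so well fluorescence drops in active wells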
CNGC counter: counter-screen for NPY-Y1 potentiators or agonists: CNG channel inhibitors. shares compounds with NPY1 pot ag. inhibition, % at 3.6 µM. HEK293-CNG parental, isoproterenol cAMP, membrane potential fluorescence. 280 compounds, 42% hits. AID 1704;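 active = inhibition above the mean of stimulated solvent-only control wells plus 3 SD, cut at about 22% in these data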;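 also: 0% = isoproterenol-stimulated DMSO wells and 100% = unstimulated DMSO wells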
The depositor's hits bear a star; / = no result given.

SMILES	NPY-Y2 antag	NPY2 pot ag	PGE2 EP2 inh	NPY Y1 blocker	NPY1 pot ag	EP2 mod	NPY-Y1 pot conf	NPY-Y2 counter	NPY-Y1 agonist	NPY-Y2 agonist	CNGC counter
O=C(CCC1CC(=O)Nc2ccccc21)NCc1ccc(F)cc1 (centres undefined)	-2	-26	3	4	68*	-7	0	-2	-1	-5	1
O=S(=O)(NCCN1CCOCC1)c1ccccc1Cl	/	/	24	/	/	-1	/	/	/	/	/
COc1ccccc1-n1c(-c2ccccc2)c[nH]c1=S	/	5	3	-2	2	-19	/	/	/	/	/
CCC(C)C1C(C#N)=C(N)Oc2n[nH]c(-c3ccccc3)c21 (centres undefined)	3	24	4	-3	40*	-32	27	17	27*	23*	17
O=C(Nc1cccc2ccccc12)N1CCCCC1	/	/	16	/	/	14	/	/	/	/	/
COc1ccc(-c2nc(C#N)c(NCCCN(C)C)o2)cc1OC	-2	4	9	1	-9	-4	/	/	/	/	/
Cc1cc(OC(F)F)ccc1NC(=O)Nc1ccc([N+](=O)[O-])cc1	-6	29	10	-13	59*	-4	36	29	25*	28*	31*
Cc1ccc(N2CC(C(=O)Nc3nncs3)CC2=O)cc1 (centres undefined)	/	/	7	/	/	-9	/	/	/	/	/
OCCC1CN(Cc2cccn2-c2ccccn2)CCN1C1CCCC1 (centres undefined)	/	-3	2	-1	-8	-15	/	/	/	/	/
COc1ccc(S(=O)(=O)Nc2ccccc2C(=O)Nc2nc(-c3ccc(F)cc3)cs2)cc1OC	4	32	8	-5	39*	-44	-16	9	-12	7	-5
CCN(CC)c1ccc(/C=C(/C#N)c2nc3ccc(C)cc3[nH]2)c(OC(C)C)c1	-5	32	6	-3	44*	-13	52*	38*	28*	45*	30*
CN(C)/C=C1\C(=O)ON=C1c1ccccc1	/	-1	12	4	-5	7	/	/	/	/	/
O=C(CSc1nnc2n(Cc3ccc(F)cc3)c3ccccc3n12)NCc1cccs1	/	/	13	/	/	11	/	/	/	/	/
COc1ccccc1Oc1ccc2c(c1)C(=O)N(c1cccc3ncccc13)C2=O	1	24	4	-1	43*	-30	1	12	1	-5	-13
CC1Cc2ccccc2N1C(=O)CSc1nnc(Cc2ccccc2)n1C (centres undefined)	/	/	10	/	/	-57	/	/	/	/	/
CC1(C)C([N+](=O)[O-])C(c2ccc(F)cc2)NC(c2ccc(F)cc2)C1[N+](=O)[O-] (centres undefined)	/	-14	4	/	-9	-3	/	/	/	/	/
CCOC(=O)N1CCN(C(=O)CN(C2CCCCC2)S(=O)(=O)c2c(C)cc(C)cc2C)CC1	1	-21	4	3	71*	12	-7	-5	-13	4	-8
Brc1ccc(C=Nc2ccc(Nc3ccccc3)cc2)s1	2	16	7	0	40*	41	2	2	9	17*	8
O=C(NCc1ccco1)c1ccc2c(c1)N(Cc1ccccc1)CCS2	/	1	5	/	15	16	/	/	/	/	/
CCN(c1ccccc1)P(=O)(Nc1ccccc1)Nc1ccccc1	/	-19	2	/	-10	23	/	/	/	/	/
CN(c1ccccc1)c1nc(-n2ccnc2)nc(-n2ccnc2)n1	0	-7	/	5	2	26	/	/	/	/	/
Cc1ccc(-c2[nH]c3ccccc3c2SCCNC(=O)c2ccc(S(=O)(=O)N3CCOCC3)cc2)cc1	1	22	10	-5	48*	11	22	12	12	11*	10
COc1ccc(OC)c2[nH]c(C(=O)N3CCCC34CC=CC4)cc12	/	/	9	/	/	-109	/	/	/	/	/
O=C(COc1ccc(S(=O)(=O)NC2CCCCC2)cc1Cl)N1CCN(c2ccccc2)CC1	-4	15	12	-5	41*	6	8	8	-1	9	13
O=[N+]([O-])c1cc(S(=O)(=O)N2CCCCCC2)ccc1Cl	/	31	5	-2	41*	16	16	22	16	22*	56*
CN(C)CCCNC(=O)C(=O)NCc1ccc2c(c1)OCO2	/	/	5	/	/	-6	/	/	/	/	/

Screens deposited in PubChem by several laboratories.
